According to paper PMC10993133 (iScience, 2024):

How the values were obtained:
Assay type in all cases: cell-based, human
MDAMB231 cells [1] = test: ROS generation; details: MDAMB231, 1 µM, 24 hrs, CM-H2DCFDA, n=4
Method in brief: (§1)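 MCF7 or MDAMB231 cells were treated 24 hrs with Dox or encapsulated test compound. Cells were scraped, pelleted and washed twice in chilled PBS, then loaded with CM-H2DCFDA (5 µM) in PBS for 20 min in the dark at 37°C. After washing, cells were lysed in PBS with 1% Tween 20. DCF fluorescence was read at ex 480/em 530 nm. Means ± S.E., n=4, versus vehicle control.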

MCF7 cells [2] = test: DNA fragmentation assay; details: MCF7, 30 hrs exposure, agarose gel
Method in brief: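 MCF7 cells were seeded at 1 × 10^6 per well and exposed 30 hrs. They were lysed at RT in 0.5% Triton X-100, 15 mM EDTA, 20 mM Tris HCl. DNA was extracted with phenol/chloroform/isoamyl alcohol (25:24:1), then treated 1 hr with RNase (0.1 mg/mL) and proteinase K (1 mg/mL). It was precipitated overnight at −20°C with sodium acetate/ethanol, run on 2% agarose and stained with ethidium bromide.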

MCF7 cells [3] = test: ROS generation; details: MCF7, 1 µM, 24 hrs, CM-H2DCFDA, n=4
Method in brief: as §1

MDAMB231 cells [4] = test: Mitochondrial membrane potential; details: MDAMB231, 1 µM, 30 hrs, JC-1, n=4
Method in brief: (§2)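 MCF7 and MDAMB231 cells in DMEM with 10% FCS were treated 30 hrs with Dox or encapsulated test compound, then harvested. They were incubated with shaking in JC-1 (2.5 µg/mL) in PBS at 37°C for 30–35 min. Cells were washed three times for 5 min in cold PBS and resuspended. ΔΨM was taken as the 590/530 nm fluorescence ratio. Means ± S.E., n=4.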

MCF7 cells [5] = test: Mitochondrial membrane potential; details: MCF7, 1 µM, 30 hrs, JC-1, n=4
Method in brief: as §2

SMILES: COc1cccc2c1C(=O)c1c(O)c3c(c(O)c1C2=O)C[C@@](O)(C(=O)CO)C[C@@H]3O[C@H]1C[C@H](N)[C@H](O)[C@H](C)O1 [Dox, doxorubicin]
- increase of intracellular ROS levels (MDAMB231 cells [1]): comparable
- DNA damage (DNA laddering) (MCF7 cells [2]): resulted in DNA damage
- increase of intracellular ROS levels (MCF7 cells [3]): comparable
- mitochondrial membrane potential (ΔΨM) (MDAMB231 cells [4]): loss of mitochondrial membrane potential
- mitochondrial membrane potential (ΔΨM) (MCF7 cells [5]): loss of mitochondrial membrane potential
